What was measured:
[1] = test system: free steroidogenic exposure; assay: Steroidogenic exposure and methylprednisolone/prednisone dose equivalence; type: in vivo, human; conditions: methylprednisolone 16 mg once daily; derived by equation 2 (5 × AUCτ + AUECτ)
Summary of the method: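 Steady-state data came from day 15 of oral methylprednisolone at 16 mg once daily. Free methylprednisolone AUCτ (noncompartmental) and free cortisol AUECτ over one dosing interval were combined by integrating the per-timepoint free steroidogenic concentration equation. Weekly free cortisol exposure was converted to methylprednisolone-equivalent dose, assuming dose-proportionality. Prednisone equivalents used a coefficient of 1.25.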

[2] = cited from earlier work
[3] = test system: free cortisol; type: in vivo, human; conditions: oral methylprednisolone 16 mg once daily
Summary of the method: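 In a single-centre, open-label, parallel-group study, healthy adults (18-50 years, BMI 18.5-30 kg/m2, 51-99 kg, confined on site) took methylprednisolone orally at 16 mg once daily for 15 days. The dose was then tapered to 8 mg daily for 2 days and 4 mg daily for 2 days. Blood for plasma free cortisol was drawn predose and 0.25–24 h postdose on days 1 and 15.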

[4] = PK of ACTH1-24 after synthetic ACTH1-24 depot, phase 1 study; type: in vivo, human; conditions: postdosing of synthetic ACTH1-24 depot

Compound	free steroidogenic exposure at steady state (AUECτSG) [1] [ng·h/mL]	potency of systemic action relative to cortisol [2] [times]	endogenous cortisol after administration [3]	time by which plasma concentrations fell below the quantification limit [4] [h]
C[C@H]1C[C@@H]2[C@H]([C@@H](O)C[C@@]3(C)[C@H]2CC[C@]3(O)C(=O)CO)[C@@]2(C)C=CC(=O)C=C12 [methylprednisolone]	305	5	negligible	
ACTH1-24: the first 24 amino acids of adrenocorticotropic hormone; analyte measured in plasma after synthetic ACTH1-24 depot				< 24

From paper PMC8359281 (Clinical Pharmacology in Drug Development, 2020)
